Among the data in ChEMBL document CHEMBL1125510, “Analogs of the delta opioid receptor selective cyclic peptide [2-D-penicillamine,5-D-penicillamine]-enkephalin: 2',6'-dimethyltyrosine and Gly3-Phe4 amide bond isostere substitutions” (J Med Chem, 1992) are Ki, Ratio and EC50 values, retold here.

Some results are limits rather than exact numbers.

For test [1], the target named is Delta-type opioid receptor (Rattus norvegicus, UniProt P33533). Kind of test: Compound was evaluated for its binding affinity by displacement [3H]- DSLET from Opioid receptor delta 1 by using opioid radioligand binding assay. The method, boiled down:
(§1)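 Male Sprague-Dawley rat forebrain membranes in 50 mM Tris, pH 7.4. Competition against [3H]DSLET (2 nM final, δ) or [3H]DAMPGO (4 nM final, μ). Nonspecific binding defined with 10 μM levorphan. Incubated 60–90 min at 25 °C, then filtered on GF/B and counted. Ki given as mean ± SEM from at least three experiments.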

A further test has as its target Mu-type opioid receptor (Rattus norvegicus, UniProt P33535). Kind of test: Compound was evaluated for its binding affinity by displacement of [3H]- DAMPGO from opioid receptor mu by using opioid radioligand binding assay. The procedure, abridged: as §1
On the technique in general: Displacement assays read how much labelled ligand stays bound in the presence of the test substance.

Test [2] has as its target Mu-type opioid receptor (Rattus norvegicus) (UniProt P33535). Nature of the test: Ratio on opioid receptor mu (ki(nM)) to the opioid receptor delta (Ki(nM)).
The species named for test [3] is Mus musculus. Kind of test: Concentration of the Compound that inhibits electrically-induced contractions of the mouse vas deferens by 50%. The test is classed as functional, organism-based. The procedure, abridged:
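Electrically stimulated isolated mouse vas deferens at 37 °C. Buffer had no tyrosine, ascorbic acid or disodium edetate. IC50 is the concentration that halves contractions, given as mean ± SD of two or three experiments.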

A further test has as its system NG108-15. Nature of the test: Concentration that inhibited PGE-stimulated cAMP formation by 50%, in NG108-15 cells. The following applies: Murinae. The test is classed as functional, cell-based. The procedure, abridged:
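NG108-15 neuroblastoma cells stimulated with PGE1. cAMP measured by radioimmunoassay. EC50 is the concentration that inhibits 50% of stimulated cAMP formation, given as mean ± SD of two determinations.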

Test [4] relates to Mus musculus. Nature of the test: Antinociceptive effect determined at 30 min post injection by writhing test; Inactive at 30 mg/kg, the highest dose tested. It is filed as functional, organism-based. Set-up: dose 30 mg/kg. In general terms: In writhing tests, fewer writhes than in controls are read as antinociception.
The species named for test [5] is Mus musculus. Nature of the test: Antinociceptive effect determined at 30 min post injection by tail flick test. It is filed as functional, organism-based. The method, boiled down:
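Male CD-1 mice, 20–30 g, screened beforehand (TFL ≤ 4.0 s or HPL ≤ 15 s). Groups of 10 dosed sc with vehicle or 10, 30 or 100 mg/kg at 10 mL/kg. Radiant-heat beam focused on blackened tail, and withdrawal latency read by photosensor as the mean of two readings (12 s cutoff). ED50 ± SE in mg/kg taken at 30 min.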
A general note: Hot-plate and tail-flick tests time the reaction to a heat stimulus.

Test [6] is filed under the species Mus musculus. Kind of test: Antinociceptive effect determined at 30 min post injection by writhing test. The test is classed as functional, organism-based.

Chain of Delta-type opioid receptor (P33533 whole entry): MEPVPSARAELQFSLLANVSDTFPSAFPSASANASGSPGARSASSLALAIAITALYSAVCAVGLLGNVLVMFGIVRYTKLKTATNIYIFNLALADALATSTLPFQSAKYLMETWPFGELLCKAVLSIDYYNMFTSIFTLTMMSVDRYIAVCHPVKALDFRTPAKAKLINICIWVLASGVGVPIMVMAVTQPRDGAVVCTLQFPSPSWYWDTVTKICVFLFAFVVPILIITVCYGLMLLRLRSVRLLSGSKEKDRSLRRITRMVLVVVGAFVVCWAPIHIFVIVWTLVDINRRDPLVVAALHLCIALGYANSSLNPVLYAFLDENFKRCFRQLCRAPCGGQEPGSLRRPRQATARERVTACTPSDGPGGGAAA
Chain of Mu-type opioid receptor (P33535 whole entry): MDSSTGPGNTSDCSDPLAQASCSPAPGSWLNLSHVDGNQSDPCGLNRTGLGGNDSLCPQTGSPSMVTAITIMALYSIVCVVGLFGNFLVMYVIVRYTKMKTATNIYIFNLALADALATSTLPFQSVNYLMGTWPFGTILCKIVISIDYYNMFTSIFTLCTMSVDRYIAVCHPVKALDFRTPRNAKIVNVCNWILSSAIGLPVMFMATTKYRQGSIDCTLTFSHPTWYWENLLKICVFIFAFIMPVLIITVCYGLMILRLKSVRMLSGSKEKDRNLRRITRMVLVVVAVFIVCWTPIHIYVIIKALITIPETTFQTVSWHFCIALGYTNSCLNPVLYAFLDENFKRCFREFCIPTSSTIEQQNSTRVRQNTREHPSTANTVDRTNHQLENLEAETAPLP
Chain of Mu-type opioid receptor (Rattus norvegicus) (P33535 whole entry): as above

Usually Ki stands for a measure of affinity in units of concentration, obtained from inhibition or displacement. Read a high Ki as lower affinity. For `COC(=O)[C@H]1NC(=O)C(Cc2ccccc2)CCCNC(=O)[C@@H](NC(=O)[C@@H](N)Cc2c(C)cc(O)cc2C)C(C)(C)SSC1(C)C` (single isomer, unassigned; less polar) [listing 1 of 2 here], the Ki in test [1] is 79 nM; at Mu-type opioid receptor it was 176 nM.
On to `COC(=O)[C@H]1NC(=O)C(Cc2ccccc2)/C=C\CNC(=O)[C@@H](NC(=O)[C@@H](N)Cc2c(C)cc(O)cc2C)C(C)(C)SSC1(C)C` (single isomer, unassigned; less polar) [listing 1 of 2 here], for which, in test [2], the Ratio came to 0.7.
With `COC(=O)[C@H]1NC(=O)C(Cc2ccccc2)/C=C\CNC(=O)[C@@H](NC(=O)[C@@H](N)Cc2c(C)cc(O)cc2C)C(C)(C)SSC1(C)C` (single isomer, unassigned; more polar) [listing 1 of 2 here], the EC50 in the test listed under Mus musculus [3] was 247 nM. Also, the Ki was 2.3 nM in test [1] and 1.1 nM on Mu-type opioid receptor.
As to `COC(=O)[C@H]1NC(=O)C(Cc2ccccc2)CCCNC(=O)[C@@H](NC(=O)[C@@H](N)Cc2c(C)cc(O)cc2C)C(C)(C)SSC1(C)C` (single isomer, unassigned; less polar) [listing 2 of 2 here], the Ratio in test [2] was found to be 2.3.
Still for that read-out and setting: in the case of `COC(=O)[C@H]1NC(=O)C(Cc2ccccc2)/C=C\CNC(=O)[C@@H](NC(=O)[C@@H](N)Cc2c(C)cc(O)cc2C)C(C)(C)SSC1(C)C` (single isomer, unassigned; more polar) [listing 2 of 2 here] it was 0.5; in that of `COC(=O)[C@H]1NC(=O)C(Cc2ccccc2)OCCNC(=O)[C@@H](NC(=O)[C@@H](N)Cc2c(C)cc(O)cc2C)C(C)(C)SSC1(C)C` (single isomer, unassigned; more polar) [listing 1 of 2 here], 1.7.
For `COC(=O)[C@H]1NC(=O)C(Cc2ccccc2)CCCNC(=O)[C@@H](NC(=O)[C@@H](N)Cc2c(C)cc(O)cc2C)C(C)(C)SSC1(C)C` (single isomer, unassigned; more polar) [listing 1 of 2 here], in the test filed under Mus musculus [3] (Mus musculus), the EC50 was greater than 1000 nM. Also, the values for the inhibitory constant (Ki) (in test [1]; at Mu-type opioid receptor) were 21 nM and 11 nM, respectively.
As for `COC(=O)[C@H]1NC(=O)C(Cc2ccccc2)OCCNC(=O)[C@@H](NC(=O)[C@@H](N)Cc2c(C)cc(O)cc2C)C(C)(C)SSC1(C)C` (single isomer, unassigned; less polar) [listing 1 of 2 here], in the test listed under Mus musculus [3], the EC50 stood at 143 nM. In addition, the figures for the inhibition constant Ki (in test [1]; at Mu-type opioid receptor) were 43 nM and 6.5 nM, respectively.
Regarding `COC(=O)[C@H]1NC(=O)C(Cc2ccccc2)OCCNC(=O)[C@@H](NC(=O)[C@@H](N)Cc2c(C)cc(O)cc2C)C(C)(C)SSC1(C)C` (single isomer, unassigned; less polar) [listing 2 of 2 here], the Ratio in test [2] came to 0.15.
Turning to `COC(=O)[C@H]1NC(=O)C(Cc2ccccc2)/C=C\CNC(=O)[C@@H](NC(=O)[C@@H](N)Cc2c(C)cc(O)cc2C)C(C)(C)SSC1(C)C` (single isomer, unassigned; less polar) [listing 2 of 2 here], the EC50 in the test filed under Mus musculus [3] is greater than 1000 nM. Moreover, the Ki in test [1] was 45 nM; on Mu-type opioid receptor, 32 nM.
As for `CC1(C)SSC(C)(C)[C@@H](NC(=O)[C@@H](N)Cc2ccc(O)cc2)C(=O)NCC(=O)N[C@@H](Cc2ccccc2)C(=O)N[C@H]1C(=O)O`, the results for the EC50 in the test listed under Mus musculus [3] (Mus musculus) and with NG108-15 were 5.2 nM and 18 nM, respectively.
Take `COC(=O)[C@H]1NC(=O)C(Cc2ccccc2)OCCNC(=O)[C@@H](NC(=O)[C@@H](N)Cc2c(C)cc(O)cc2C)C(C)(C)SSC1(C)C` (single isomer, unassigned; more polar) [listing 2 of 2 here]: the EC50 in the test listed under Mus musculus [3] was greater than 1000 nM. Besides, the results for the Ki (in test [1]; on Mu-type opioid receptor) were 91 nM and 150 nM, respectively.
Turning to `COC(=O)[C@@H]1NC(=O)[C@H](Cc2ccccc2)NC(=O)CNC(=O)[C@H](NC(=O)[C@@H](N)Cc2ccc(O)cc2)C(C)(C)SSC1(C)C.Cl`, the EC50 in the test filed under Mus musculus [3] (Mus musculus) is 10.5 nM; in the test with Mus musculus [4], “Not Active”; in the test on NG108-15, 21 nM.
Turning to `COC(=O)[C@H]1NC(=O)C(Cc2ccccc2)CCCNC(=O)[C@@H](NC(=O)[C@@H](N)Cc2c(C)cc(O)cc2C)C(C)(C)SSC1(C)C` (single isomer, unassigned; more polar) [listing 2 of 2 here], the Ratio in test [2] is 0.5.
On to `COC(=O)[C@@H]1NC(=O)[C@H](Cc2ccccc2)NC(=O)CNC(=O)[C@H](NC(=O)[C@@H](N)Cc2c(C)cc(O)cc2C)C(C)(C)SSC1(C)C.Cl`, for which the EC50 worked out at 0.65 nM in the test listed under Mus musculus [3] (Mus musculus), 40 mg/kg in the test filed under Mus musculus [5], 2.1 mg/kg in the test listed under Mus musculus [6] and 1.1 nM in the test with NG108-15.
